Experimental data taken from ChEMBL document CHEMBL4765376, “Discovery of an Orally Available Diazabicyclooctane Inhibitor (ETX0282) of Class A, C, and D Serine β-Lactamases” (J Med Chem, 2020).
Values after ≈ are worked out from the molar mass of the structure shown. Active and inactive are the calls of the source. The calls are words filed in the database; no cut-off is given here.

Experiments:
[1] = Oral bioavailability in Sprague-Dawley rat at 10 mg/kg by LC/MS/MS analysis; type: ADME, organism-based; conditions: in vivo
Outline: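 Jugular vein-cannulated male Sprague Dawley rats (180–200 g, n = 3/route). Intravenous arm: active acid at 10 mg/kg in 0.9% saline, plasma sampled 0.08–8 h. Oral arm: prodrug at a dose equivalent to 10 mg/kg acid in 25:75 PEG 400/WFI, plasma sampled 0.25–24 h. Levels by LC/MS/MS; F = (AUCpo/AUCiv) × 100.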

[2] = Inhibition of beta lactamase TEM-1 in Escherichia coli assessed as decrease in enzyme activity using nitrocefin as chromogenic substrate incubated for 10 mins by […] plate reader analysis
[3] = Inhibition of beta lactamase TEM-1 in Escherichia coli assessed as decrease in enzyme activity using nitrocefin as chromogenic substrate incubated for 60 mins by […] plate reader analysis
[4] = Inhibition of beta lactamase AmpC in Pseudomonas aeruginosa assessed as decrease in enzyme activity using nitrocefin as chromogenic substrate incubated for 10 mins by […] plate reader analysis
[5] = Inhibition of beta lactamase AmpC in Pseudomonas aeruginosa assessed as decrease in enzyme activity using nitrocefin as chromogenic substrate incubated for 60 mins by […] plate reader analysis
[6] = Inhibition of beta lactamase OXA-48 in Klebsiella pneumoniae assessed as decrease in enzyme activity using nitrocefin as chromogenic substrate incubated for 10 mins by […] plate reader analysis
Escherichia coli [7] = assay: Antibacterial activity against Escherichia coli ARC3627 assessed as reduction in bacterial growth by CLSI based broth dilution method; type: functional
Outline: (§1)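 Broth microdilution in CAMHB following CLSI.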

Klebsiella pneumoniae [8] = assay: Antibacterial activity against Klebsiella pneumoniae ARC561 assessed as reduction in bacterial growth by CLSI based broth dilution method; type: functional; outline: as §1
Escherichia coli [9] = assay: Inhibition of beta-lactamase activity in Escherichia coli ARC3627 assessed as MIC for cefpodoxime antibacterial activity at 4 ug/ml by CLSI based broth dilution method (Rvb >64 ug/ml); conditions: dose 4.0 µg/ml
Klebsiella pneumoniae [10] = assay: Inhibition of beta-lactamase activity in Klebsiella pneumoniae ARC561 assessed as MIC for cefpodoxime antibacterial activity at 4 ug/ml by CLSI based broth dilution method (reference value: 32 ug/ml); conditions: dose 4.0 µg/ml
[11] = Inhibition of beta lactamase OXA-48 in Klebsiella pneumoniae assessed as decrease in enzyme activity using nitrocefin as chromogenic substrate incubated for 60 mins by absorbance plate reader analysis

Compound	bioavailability [1] [%]	IC50 [2] [nM]	IC50 [3] [nM]	IC50 [4] [nM]	IC50 [5] [nM]	IC50 [6] [nM]	MIC (Escherichia coli [7])	MIC (Klebsiella pneumoniae [8])	MIC (Escherichia coli [9])	MIC (Klebsiella pneumoniae [10])	IC50 [11] [nM]
CCOC(=O)[C@@H](F)ON1C(=O)N2C[C@H]1C(C)=C[C@H]2C(N)=O	75	–	–	–	–	–	–	–	–	–	–
CC1=C[C@@H]2CN(C(=O)N2OC(F)(F)C(=O)O)[C@@H]1C(N)=O	–	1.2	1.5	50	12	75	inactive	inactive	inactive	inactive	14
CC1=C[C@@H](C(N)=O)N2C[C@@H]1N(O[C@H](F)C(=O)O)C2=O	–	2.3	3.2	450	140	370	–	–	< 0.06 µg/mL	0.25 µg/mL (≈ 0.915 µM)	70
CC1=C[C@@H]2CN(C(=O)N2OCC(=O)O)[C@@H]1C(N)=O	–	1500	430	4100	1200	150	32 µg/mL (≈ 125 µM)	> 32 µg/mL	4 µg/mL (≈ 15.7 µM)	2 µg/mL (≈ 7.84 µM)	51
CC1=C[C@@H]2CN(C(=O)N2O[C@H](F)C(=O)OC(C)OC(=O)OC(C)C)[C@@H]1C(N)=O (some centres not stated)	11	–	–	–	–	–	–	–	–	–	–
CC1=C[C@@H](C(N)=O)N2C[C@@H]1N(O[C@@H](F)C(=O)OC(C)C)C2=O	84	–	–	–	–	–	–	–	–	–	–
CC1=C[C@@H]2CN(C(=O)N2O[C@@H](F)C(=O)O)[C@@H]1C(=O)NC1COC1	–	440	660	260	54	55	16 µg/mL (≈ 48.6 µM)	> 32 µg/mL	> 32 µg/mL	4 µg/mL (≈ 12.1 µM)	12
CCOC(=O)[C@@H](F)ON1C(=O)N2C[C@H]1C=C(C)[C@H]2C(N)=O	45	–	–	–	–	–	–	–	–	–	–
CC1=C[C@@H]2CN(C(=O)N2O[C@@H](F)C(=O)O)[C@@H]1C(=O)NCCS(N)(=O)=O	–	48	57	22	4.1	2200	4 µg/mL (≈ 10.5 µM)	> 32 µg/mL	< 0.06 µg/mL	1 µg/mL (≈ 2.63 µM)	410
CC1=C[C@@H]2CN(C(=O)N2O[C@H](F)C(=O)O)[C@@H]1C(N)=O	–	0.73	1.4	41	11	71	2 µg/mL (≈ 7.32 µM)	32 µg/mL (≈ 117 µM)	0.06 µg/mL (≈ 0.22 µM)	0.25 µg/mL (≈ 0.915 µM)	15
CC1=C[C@@H]2CN(C(=O)N2O[C@@H](F)C(=O)O)[C@@H]1C(=O)NOCC1CC1	–	18	26	700	130	400	> 32 µg/mL	> 32 µg/mL	16 µg/mL (≈ 46.6 µM)	4 µg/mL (≈ 11.7 µM)	87
CC1=C[C@@H](C(N)=O)N2C[C@@H]1N(OCC(=O)O)C2=O	–	340	150	14000	4600	66	2 µg/mL (≈ 7.84 µM)	32 µg/mL (≈ 125 µM)	< 0.06 µg/mL	0.125 µg/mL (≈ 0.49 µM)	530
